# Bioassay records as filed in PubChem BioAssay.
# UHRF1 binding = UHRF1 methylated DNA binding inhibitors, primary screen, counter-screen for MBD2 inhibitor project, biochemical, TR-FRET, human UHRF1, single concentration. inhibition, % at 4.4 µM. 370,000 compounds, 0.75% hits. UHRF1 binding to methylated oligo. E3 ubiquitin-protein ligase UHRF1 (Homo sapiens), Q96T88; in the data active = inhibition above about 21%;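 note: UHRF1 SRA domain binding a hemimethylated CpG hairpin DNA probe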
# Target sequence (Q96T88 whole entry, looked up, the tested form may be a part): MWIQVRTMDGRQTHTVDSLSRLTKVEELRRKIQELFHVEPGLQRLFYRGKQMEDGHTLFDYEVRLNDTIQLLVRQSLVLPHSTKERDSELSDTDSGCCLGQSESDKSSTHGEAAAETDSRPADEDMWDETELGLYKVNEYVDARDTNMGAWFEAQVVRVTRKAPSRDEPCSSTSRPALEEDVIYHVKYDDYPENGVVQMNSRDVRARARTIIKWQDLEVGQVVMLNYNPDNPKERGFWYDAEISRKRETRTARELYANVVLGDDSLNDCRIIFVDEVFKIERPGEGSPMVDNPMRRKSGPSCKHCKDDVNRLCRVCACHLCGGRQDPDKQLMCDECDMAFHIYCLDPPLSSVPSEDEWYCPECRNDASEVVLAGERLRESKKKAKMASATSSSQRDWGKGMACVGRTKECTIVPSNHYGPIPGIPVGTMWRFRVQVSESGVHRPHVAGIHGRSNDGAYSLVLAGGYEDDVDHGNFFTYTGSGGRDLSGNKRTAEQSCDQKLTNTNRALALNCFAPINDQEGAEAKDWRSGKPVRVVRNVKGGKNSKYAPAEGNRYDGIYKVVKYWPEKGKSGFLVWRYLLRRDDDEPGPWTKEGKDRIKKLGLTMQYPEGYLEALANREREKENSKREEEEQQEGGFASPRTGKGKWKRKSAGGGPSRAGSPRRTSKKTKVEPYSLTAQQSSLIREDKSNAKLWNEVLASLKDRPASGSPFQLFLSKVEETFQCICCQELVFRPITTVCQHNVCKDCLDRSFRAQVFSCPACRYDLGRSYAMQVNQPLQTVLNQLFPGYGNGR
# LEDGF integ inh = blockers of LEDGF/p75-dependent integrase strand transfer – biochemical, TR-FRET, high throughput, primary screen; HIV-1 integrase (with human LEDGF/p75); TR-FRET IN-LEDGF/p75 DNA integration, Eu/Cy5; inhibition, % at 3.7 µM; 370,000 compounds, 0.64% hits; AID 743269, 2014;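 active = inhibition above the screen-wide mean plus 3 SD, cut at about 13% in these data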;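 note: signal is the Cy5 over europium emission ratio at 671 and 618 nm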
# TDP2 inh = human TDP2 enzyme inhibitors, primary screen, biochemical, epi absorbance, recombinant enzyme; T5PNP hydrolysis, p-nitrophenol absorbance 415 nm; inhibition, % at 12.8 µM; 370,000 compounds, 0.34% hits; AID 720702, 2013;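 active = inhibition above the mean of all tested compounds plus 3 SD, set per campaign, cut at about 25% in these data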
#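 Evaluation: % inhibition relative to enzyme-containing and enzyme-free wells. Material: recombinant human TDP2. Benchmarks: enzyme-free and DMSO wells. Timing: enzyme reaction with compound for 2 h at 37 °C. Compound dosing: 12.8 µM only. Measured by: p-Nitrophenol epi absorbance. Reagent: T5PNP substrate at 5 mM, a TopII-DNA adduct mimic. Replication: single well per compound.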
# MBD2 inh = inhibitors of MBD2 binding to methylated DNA, primary screen, biochemical, TR-FRET, DNA-binding domain, human; Methyl-CpG-binding domain protein 2 (Homo sapiens), Q9UBB5; 370,000 compounds, 0.31% hits; AID 686964, 2013; inhibition, % at 4.4 µM; MBD2 binding to methylated oligonucleotide; in the data active = inhibition above about 13%
# Numbers stand for hits; 0 = inactive. This is a sample that favours compounds with a hit; in the whole collection about 1.6% have one here.
SMILES,UHRF1 binding,LEDGF integ inh,TDP2 inh,MBD2 inh
COC(=O)c1sccc1NC(=O)c1csc(C)c1,21.9,0,0,0
COc1ccc(CCNC(=O)c2c(N)[nH]c(C(=O)c3ccccc3)c2-c2ccc(N(C)C)cc2)cc1,0,0,0,0
O=[N+]([O-])c1cc([N+](=O)[O-])c2cc(-c3cccnc3)[nH]c2c1,0,0,25.8,0
CCCN(C)C1CN(Cc2cn(Cc3cc(C)cc(C)c3)nn2)S(=O)(=O)C1 (stereo not drawn),22.3,0,0,0
C[C@@H]1ON(C)[C@H]2C[C@H]3c4[nH]c5c(-c6cccc(Cl)c6)cccc5c4CCN3C(=O)[C@@H]12,0,0,0,0
COC(=O)c1ccc(-c2ccc(/C=N/NC(=O)Cc3nnc(N)s3)o2)cc1,32.1,0,0,0
O=C(CSCCc1ccccn1)Nc1ccccn1,0,0,0,0
O=C(Cc1ccc(-n2cccc2)cc1)NC1CCCCC1,0,0,0,0
Nc1[nH]c(C(=O)c2ccc(Br)cc2)c(-c2cccc3ccccc23)c1C(=O)NCCc1c[nH]c2ccccc12,0,0,0,0
CCOC(=O)c1ccc(NC2=CC(=O)C(=O)c3ccccc32)cc1,0,0,0,0
COC(=O)[C@]12C[C@H](CC(=O)NCCC(C)C)C(=O)N(Cc3ccc(Cl)cc3Cl)C1=C[C@H](C(C)(C)C)O[C@@H]2C,0,0,0,0
Cc1ccc(NC(=O)CN2C(=O)N/C(=C/c3cc(C)n(-c4ccc(C(=O)O)cc4)c3C)C2=O)cc1,0,0,0,0
COc1ccc(CCC(=O)Nc2cccc(S(=O)(=O)N3CCCCCC3)c2)cc1,0,0,0,0
CSc1ccc(S(=O)(=O)NCC(=O)OC(C)C(=O)NCc2ccccc2)cc1[N+](=O)[O-] (stereo not drawn),26.8,0,0,0
CC(CNC(=O)CCc1nnc(CCC2CCCCC2)o1)c1ccccc1 (stereo not drawn),32.7,0,0,0
CNC(=O)c1cccc2cccc(Sc3ccccc3C(=O)O)c12,29.0,0,0,0
CC1=C[C@]2(CN(CC3CC3)C3=N[C@H](c4ccccc4)CC(=O)N32)n2c(=O)n(-c3ccccc3)c(=O)n2C1,0,0,0,0
Nc1ccn([C@@H]2O[C@H](C(=O)N[C@H](Cc3ccccc3)C(=O)NCC(=O)N3CCOCC3)[C@@H](O)[C@H]2O)c(=O)n1,0,0,0,0
O=C(O)c1ccc2c(c1)C(=O)/C(=C/c1ccccc1)C2=O,0,0,0,0
O=C(O)CSCCc1ccccn1,21.2,0,0,0
Cc1cc(=O)[nH]c(SCC(=O)NCc2ccc3c(c2)OCO3)n1,0,0,0,0
CC(=O)c1ccc(OCc2cn(CC(=O)c3ccc(O)cc3)nn2)c(C)c1,22.8,0,0,0
COc1cc(C(NC(=O)C(F)(F)F)C2CCCC=C2c2ccccc2)cc(OC)c1OC (stereo not drawn),0,0,0,0
OC(C#CCN1CCCC1)(c1ccccc1)c1cccnc1 (stereo not drawn),21.5,0,0,0
CCOC(=O)CN1C(=O)CCSc2ccc(Cl)cc21,35.9,0,0,0
SMILES,UHRF1 binding,LEDGF integ inh,TDP2 inh,MBD2 inh
CC(C)c1ccc(NC(=O)O[C@@H]2CC[C@@]34CCCN3C(=O)CCC[C@H]4C2)cc1,0,0,0,0
CCN=C1NC(CCc2ccccc2)C(C(=O)OC)=C(C)N1Cc1ccc(C(F)(F)F)cc1 (stereo not drawn),0,0,0,0
O=C(O)c1ccc(NC2=C(N3CCOCC3)C(=O)c3ccccc3C2=O)cc1,0,0,0,0
Cc1ccc(S(=O)(=O)N2CCOCC2)cc1NC(=O)CNCc1ccccn1,27.2,0,0,0
O=C(NCc1ccccc1Cl)O[C@H]1CC[C@@]23CCCN2C(=O)CCC[C@H]3C1,0,0,0,0
CCCCNc1cccc2c1S(=O)(=O)N[C@H](C)CO2,22.0,0,0,0
CCn1cc(CCC(=O)NCc2ccccc2OC)c2ccccc21,21.8,0,0,0
COC(=O)[C@]12C[C@H](CC(=O)NCc3ccc(OC)c(OC)c3)C(=O)N(Cc3cccc4ccccc34)C1=C[C@H](C1CCCC1)O[C@@H]2C,0,0,0,0
CCn1cc(CCCC(=O)NCc2ccccc2OC)c2ccccc21,0,0,0,0
COCCN(C(=O)CN1CCc2ccccc21)c1c(N)n(Cc2ccccc2)c(=O)[nH]c1=O,41.2,0,0,0
Cc1coc2cc3oc(=O)c(CCC(=O)NCC(=O)O)c(C)c3cc12,0,0,0,0
CCCN(CCC)CCCNC(=O)c1cc2c(-c3ccc(OC)c(OC)c3)nn(C)c2s1,23.2,0,0,0
O=C(Cn1cc(COc2cc(F)cc(F)c2)nn1)c1ccc(O)cc1,0,0,0,0
CCCCNS(=O)(=O)CC1NCc2ccccc21 (stereo not drawn),0,0,0,0
C[C@@H]1C=C(C(=O)O)O[C@H](OCc2ccc(CO)cc2)C1,54.7,0,0,0
Cc1cc(NS(=O)(=O)c2ccc(NC(=O)NC(C)(C(F)(F)F)C(F)(F)F)cc2)no1,20.9,0,0,0
OCC[C@@H]1C[C@H](O)[C@@H](O)[C@@]2(OCc3cc(C(F)(F)F)ccc32)O1,21.5,0,0,0
COc1ccccc1CNC(=O)N1CCC(c2nc3ccc(Cl)cc3[nH]2)CC1,0,0,0,0
O=C(O)c1cccc2cc(-c3ccccc3)oc(=O)c12,0,0,0,0
CN(CC(=O)Nc1cccc2ccccc12)C(=O)c1ccc(F)cc1F,29.0,0,0,0
CN1CCN(C2CN(Cc3cn(Cc4cccc(C(F)(F)F)c4)nn3)S(=O)(=O)C2)CC1 (stereo not drawn),0,0,0,0
CC(C)(C)[C@@H]1/C(=C/C2CC2)N2C(=O)C[C@@H](c3ccccc3)N=C2N1Cc1ccc2c(c1)OCO2,0,0,0,0
COc1cc(O)c(CC=C(C)C)c(O)c1C(=O)CCc1ccc(O)cc1,22.6,0,0,0
Cc1ccc(O)c(-c2[nH]ncc2C(=O)c2ccc(Cl)cc2)c1,0,0,0,0
COC(=O)[C@]12C[C@H](CC(=O)N3CCCC3)C(=O)N(Cc3ccccc3)C1=C[C@H](C(C)(C)C)O[C@@H]2C,0,0,0,0
Clc1cccc(-c2nc3nc4ccccc4nc3n2Cc2ccccc2)c1,28.6,0,0,0
Cc1ccc(S(=O)(=O)Oc2ccccc2N2C(=O)C3C4CCC(C4)C3C2=O)cc1 (stereo not drawn),0,0,0,0
COc1cc(OC)c(NC2=CC(=O)C(=O)c3ccccc32)cc1Cl,0,0,0,0
CC1OC(CC(=O)O)CC2=C1C(=O)c1c(O)cccc1C2=O (stereo not drawn),0,40.1,33.8,0
